Series [1] deals with T1, Glucocorticoid receptor (Homo sapiens) (UniProt P04150).
T1 sequence (whole entry): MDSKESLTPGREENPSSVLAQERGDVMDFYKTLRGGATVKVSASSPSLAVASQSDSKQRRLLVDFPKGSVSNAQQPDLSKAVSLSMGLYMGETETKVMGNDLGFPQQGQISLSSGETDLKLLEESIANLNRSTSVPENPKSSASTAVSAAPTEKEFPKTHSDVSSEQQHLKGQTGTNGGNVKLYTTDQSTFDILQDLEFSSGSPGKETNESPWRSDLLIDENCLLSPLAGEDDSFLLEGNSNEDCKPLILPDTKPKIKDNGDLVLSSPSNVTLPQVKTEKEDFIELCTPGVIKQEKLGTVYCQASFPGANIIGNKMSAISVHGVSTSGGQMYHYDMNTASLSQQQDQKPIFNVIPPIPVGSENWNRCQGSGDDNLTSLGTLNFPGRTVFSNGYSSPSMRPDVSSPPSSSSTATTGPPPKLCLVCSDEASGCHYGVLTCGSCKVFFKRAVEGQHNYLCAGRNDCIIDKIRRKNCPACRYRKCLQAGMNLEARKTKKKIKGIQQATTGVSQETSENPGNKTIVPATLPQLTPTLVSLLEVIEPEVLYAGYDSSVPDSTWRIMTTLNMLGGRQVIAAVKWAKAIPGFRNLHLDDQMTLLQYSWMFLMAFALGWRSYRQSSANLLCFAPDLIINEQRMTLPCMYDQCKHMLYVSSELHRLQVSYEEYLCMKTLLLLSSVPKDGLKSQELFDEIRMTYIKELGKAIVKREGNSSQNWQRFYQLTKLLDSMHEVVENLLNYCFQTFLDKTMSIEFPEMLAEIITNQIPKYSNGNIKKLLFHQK
The series is described as follows: Transactivation activity at GR-mediated modulation of MMTV promoter activity in human A549 cells transfected with luciferase gene linked to MMTV promoter after 16 hrs by luciferase reporter gene assay. The format is cell-based. The gist of the method: (§1)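 HeLa or A549 cells transiently transfected with a luciferase reporter under the MMTV promoter (two GREs), in 10% charcoal-stripped FBS. Compound exposure 16 h, then luciferase measured. Activity expressed as percent of the span between DMSO and dexamethasone controls. Mean of at least three runs.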

Series [2] deals with T1, Glucocorticoid receptor (Homo sapiens). The series can be described thus: Transactivation activity at GR-mediated modulation of MMTV promoter activity in human HeLa cells transfected with luciferase gene linked to MMTV promoter after 16 hrs by luciferase reporter gene assay relative to dexamethasone. The format is cell-based. An outline of the steps:
as §1

Series [3] shares this target. The series can be described thus: Transactivation activity at GR-mediated modulation of MMTV promoter activity in human HeLa cells transfected with luciferase gene linked to MMTV promoter after 16 hrs by luciferase reporter gene assay. The format is cell-based. An outline of the steps:
as §1

For series [4] the target is unchanged. The series is described as follows: Transactivation activity at GR-mediated modulation of MMTV promoter activity in human A549 cells transfected with luciferase gene linked to MMTV promoter after 16 hrs by luciferase reporter gene assay relative to dexamethasone. The format is cell-based. The gist of the method: as §1
For series [5] the target is unchanged. The series is described as follows: Transrepression activity at glucocorticoid receptor in human LPS and TPA-stimulated U937 cells assessed as effect on glucocorticoid-induced TNFalpha repression by beta lactamase reporter gene assay relative to dexamethasone. The format is cell-based. Particulars: U-937. The gist of the method:
(§2)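 U937 cells stably carrying a β-lactamase reporter driven by the human TNF-α promoter (-1083 to +182), in 5% charcoal-stripped FBS. Stimulated with 1 µg/mL LPS plus 50 ng/mL TPA, compound exposure 16 h. β-Lactamase read out. Activity expressed as percent of the span between DMSO and 100 nM dexamethasone controls. Mean of at least three runs.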

Series [6] concerns the target T2, Glucocorticoid receptor (Homo sapiens, UniProt P04150).
T2 sequence (P04150 whole entry): T1 sequence (whole entry)
The series can be described thus: Displacement of [3H]-dexamethasone from human full length GR expressed in insect Sf21 cells. The gist of the method: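 Human full-length GR expressed in insect cells, incubated with compound and 3H-dexamethasone overnight at 4 °C. Bound radioactivity quantified after filtration capture. Nonspecific binding defined with excess unlabelled dexamethasone. Mean of at least two runs.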

The target in series [7] is T1, Glucocorticoid receptor (Homo sapiens). The series can be described thus: Transrepression activity at glucocorticoid receptor in human LPS and TPA-stimulated U937 cells assessed as effect on glucocorticoid-induced TNFalpha repression by beta lactamase reporter gene assay. Format: cell-based. Particulars: U-937. The gist of the method:
as §2

Series [8] has as its system Rattus norvegicus. The series is described as follows: Drug metabolism in oxazolone-induced Sprague-Dawley rat chronic dermatitis model assessed as 2-{2-[(4aS,5R)-1-(4-fluorophenyl)-5-hydroxy-4amethyl- 1,4,4a,5,6,7-hexahydrocyclopenta[f]indazol-5-yl]ethyl}benzamide level at 20 mg/kg, po. The conditions noted are these: in vivo. Details: dose 20 mg/kg, route oral. The format is ADME, organism-based.

A short description of series [9]: Drug uptake in oxazolone-induced Sprague-Dawley rat chronic dermatitis model at 20 mg/kg, po. Format: ADME, organism-based. Further details: dose 20 mg/kg, route oral. Particulars: in vivo, read-out: Drug uptake. An outline of the steps:
(§3)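 Exposure measured in female Sprague-Dawley rats in the oxazolone chronic dermatitis model: sensitization Day 0, ear challenge Days 7 and 9, daily oral dosing for 7 d from Day 7. Exposure expressed as µM h. Blood collected ~4-5 h after last dose.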

Series [10] can be described thus: Drug uptake in oxazolone-induced Sprague-Dawley rat chronic dermatitis model at 5 mg/kg, po. The conditions noted are these: in vivo, read-out: Drug uptake. Details: dose 5 mg/kg, route oral. Format: ADME, organism-based. An outline of the steps:
as §3

Series [11] in a line: Drug uptake in oxazolone-induced Sprague-Dawley rat chronic dermatitis model at 25 mg/kg, po. The format is ADME, organism-based. Further details: dose 25 mg/kg, route oral. The conditions noted are these: in vivo, read-out: Drug uptake. The gist of the method:
as §3

The structures appear in SMILES notation.

Consider `C[C@]12Cc3cnn(-c4ccc(F)cc4)c3C=C1CC[C@@]2(O)CCc1cccc(F)c1C(N)=O`, for which the values for the IP in series [1], in series [3] and in series [7] were 9 nM, 11 nM and 10 nM, respectively. The Emax in series [2] turned out to be 58%; in series [4] it was 75%; in series [5], 84%. The Ki in series [6] was below 1 nM.

`CCNC(=O)c1ccccc1CC[C@]1(O)CCC2=Cc3c(cnn3-c3ccc(F)cc3)C(O)[C@@]21C` (some centres undefined): the IP in series [1] is 1560 nM; in series [3], 1320 nM; in series [7], 958 nM. Further, the Emax turned out to be 6% in [2], 20% in series [4] and 34% in [5]. Moreover, the Ki in series [6] stood at 40 nM.

Consider `C[C@]12Cc3cnn(-c4ccc(F)cc4)c3C=C1[C@H](O)C[C@@]2(O)CCc1ccc(F)cc1C(N)=O`, for which the Emax in [2], in [4] and in series [5] was below 5% throughout. In [6], the Ki is above 400 nM.

For the compound `Cc1cc2cnn(-c3ccc(F)cc3)c2cc1CCC(=O)CCc1ccc(F)cc1C(=O)O`, the Emax in [2], in series [4] and in series [5] was below 5% in each case. Moreover, the Ki in [6] is above 400 nM.

With `C=CCNC(=O)c1ccccc1CC[C@]1(O)CCC2=Cc3c(cnn3-c3ccc(F)cc3)C[C@@]21C`, the IP in [1] was found to be 62 nM; in [3] it was 93 nM; in series [7] it was 123 nM. The Emax in series [2] was found to be 21%; in series [4], 37%; in [5], 62%. This compound had a Ki in series [6] of 1 nM.

Regarding `C=C(C)CNC(=O)c1c(F)cccc1CC[C@]1(O)CCC2=Cc3c(cnn3-c3ccc(F)cc3)C[C@@]21C`, the IP amounted to 95 nM in [1], 132 nM in series [3] and 119 nM in series [7]. In addition, the Emax was 16% in series [2], 24% in series [4] and 67% in series [5]. For the same compound, in series [6], the Ki was below 1 nM.

With `CC(C)(CO)NC(=O)c1ccccc1CC[C@]1(O)CCC2=Cc3c(cnn3-c3ccc(F)cc3)C[C@@]21C`, the values for the IP in series [1], in series [3] and in series [7] were 33 nM, 30 nM and 26 nM, respectively. Moreover, the Emax in series [2] worked out at 71%; in series [4] it was 83%; in series [5] it was 88%. Affinity in series [6] was put at a Ki of 1 nM.

`CC(C)NC(=O)c1ccccc1CC[C@]1(O)CCC2=Cc3c(cnn3-c3ccc(F)cc3)C[C@@]21C`: the IP turned out to be 60 nM in series [1], 83 nM in series [3] and 170 nM in series [7]. The Emax in series [2] was 30%; in series [4], 48%; in series [5], 62%. The compound also had a Ki in [6] of 4 nM.

For the compound `CCCNC(=O)c1c(F)cccc1CC[C@]1(O)CCC2=Cc3c(cnn3-c3ccc(F)cc3)C[C@@]21C`, the IP in [1] came to 26 nM; in series [3], 43 nM; in series [7] it was 30 nM. Further, the Emax stood at 17% in series [2], 25% in series [4] and 72% in series [5]. Further, the Ki in series [6] is below 1 nM.

For `C[C@@]12C(=Cc3c(cnn3-c3ccc(F)cc3)C1O)CC[C@@]2(O)CCc1ccc(F)cc1C(N)=O` (some centres undefined), the results for the Emax in series [2], in series [4] and in series [5] were below 5%, below 5% and 6%, respectively. In series [6], this compound yielded a Ki of 58 nM.

Consider `CC(C)(C)NC(=O)c1ccccc1CC[C@]1(O)CCC2=Cc3c(cnn3-c3ccc(F)cc3)C[C@@]21C`, for which the figures for the IP in series [1], in series [3] and in series [7] were 212 nM, 108 nM and 246 nM, respectively. Besides, the Emax worked out at 14% in [2], 23% in series [4] and 79% in series [5]. The Ki in series [6] came to 10 nM.

As to `C[C@]12Cc3cnn(-c4ccc(F)cc4)c3C=C1CC[C@@]2(O)CCc1c(F)cccc1C(N)=O`, the IP in series [1] stood at 6 nM; in [3], 7 nM; in series [7] it was 3 nM. The Emax in series [2] stood at 89%; in series [4] it was 82%; in series [5], 90%. The same compound showed an inhibitory constant (Ki) in series [6] below 1 nM.

For `CNC(=O)c1ccccc1CC[C@]1(O)CCC2=Cc3c(cnn3-c3ccc(F)cc3)C[C@@]21C`, the figures for the IP in series [1], in series [3] and in [7] were 193 nM, 317 nM and 263 nM, respectively. In addition, the Emax stood at 48% in series [2], 49% in [4] and 50% in [5]. Also, affinity in series [6] was put at a Ki of 2 nM.

Regarding `C[C@]12Cc3cnn(-c4ccc(F)cc4)c3C=C1CC[C@@]2(O)CCc1cc(F)ccc1C(N)=O`, the IP was found to be 36 nM in series [1], 58 nM in [3] and 89 nM in series [7]. The Emax in series [2] is 47%; in series [4], 120%; in series [5], 70%. Also, the Ki in series [6] is below 1 nM.

As to `CNC(=O)c1cccc(CC[C@]2(O)CCC3=Cc4c(cnn4-c4ccc(F)cc4)C[C@@]32C)c1`, the Emax in series [2], in [4] and in series [5] was below 10% throughout. The Ki in series [6] was determined as 15 nM.

Take `C[C@]12Cc3cnn(-c4ccc(F)cc4)c3C=C1CC[C@@]2(O)CCc1cccc(F)c1C(=O)NC1(CO)CC1`: the IP in series [1] amounted to 23 nM; in series [3], 35 nM; in series [7], 24 nM. The figures for the Emax in [2], in series [4] and in series [5] were 79%, 104% and 96%, respectively. Moreover, the affinity in [6] corresponds to a Ki of 3 nM.

As for `CCCNC(=O)c1ccccc1CC[C@]1(O)CCC2=Cc3c(cnn3-c3ccc(F)cc3)C[C@@]21C`, the IP in series [1] was 81 nM; in [3] it was 85 nM; in series [7], 127 nM. The figures for the Emax in series [2], in [4] and in series [5] were 17%, 29% and 50%, respectively. Moreover, in series [6], the affinity, expressed as Ki, was 2 nM.

For `CCNC(=O)c1ccccc1CC[C@]1(O)CCC2=Cc3c(cnn3-c3ccc(F)cc3)C[C@@]21C`, in series [8], the Drug metabolism was determined as 50 µM·h. Besides, the IP stood at 39 nM in series [1], 107 nM in [3] and 88 nM in series [7]. Also, the values for the Emax in series [2], in [4] and in series [5] were 38%, 51% and 65%, respectively. This compound returned a Ki in [6] of 2 nM. Further, the AUC in series [9] stood at 75 µM·h.

As to `CNC(=O)c1ccc(CC[C@]2(O)CCC3=Cc4c(cnn4-c4ccc(F)cc4)C[C@@]32C)cc1`, the Emax is below 10% in [2], below 10% in series [4] and 12% in [5]. This compound returned a Ki in [6] of 155 nM.

For the compound `C[C@]12Cc3cnn(-c4ccc(F)cc4)c3C=C1CC[C@@]2(O)CCc1ccccc1C(N)=O`, the IP in series [1] is 61 nM; in [3], 130 nM; in series [7] it was 56 nM. Moreover, the Emax came out at 66% in [2], 60% in [4] and 82% in series [5]. In addition, the AUC is 134 µM·h in [10] and 199 µM·h in [11]. The same compound showed a Ki in series [6] of 2 nM.

For the origin of these results see ChEMBL document CHEMBL2146476, “Discovery of selective glucocorticoid receptor modulator MK-5932” (Bioorg Med Chem, 2011).
